≈ marks a conversion by molar mass, not a printed value. Calls of active or inactive are those of the source. No cut-off for these calls is given here.
biological target: Coagulation factor X (Homo sapiens) (UniProt P00742); assay: Inhibition of factor 10a (unknown origin) at 10 uM after 15 mins by fluorescence assay relative to control; conditions: not given
Method in brief: (§1)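 Panel of ten serine proteases; percent inhibition read at compound concentrations of 1 µM and 10 µM, each value the mean of 2 experiments.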

Sequence of Coagulation factor X (Homo sapiens) (P00742 41-179 limits assumed): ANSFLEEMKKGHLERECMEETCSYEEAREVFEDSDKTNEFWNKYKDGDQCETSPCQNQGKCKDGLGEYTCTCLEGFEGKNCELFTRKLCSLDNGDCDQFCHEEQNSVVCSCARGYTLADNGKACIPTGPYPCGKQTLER
Sequence of Coagulation factor X (Homo sapiens) (P00742 235-488 limits assumed): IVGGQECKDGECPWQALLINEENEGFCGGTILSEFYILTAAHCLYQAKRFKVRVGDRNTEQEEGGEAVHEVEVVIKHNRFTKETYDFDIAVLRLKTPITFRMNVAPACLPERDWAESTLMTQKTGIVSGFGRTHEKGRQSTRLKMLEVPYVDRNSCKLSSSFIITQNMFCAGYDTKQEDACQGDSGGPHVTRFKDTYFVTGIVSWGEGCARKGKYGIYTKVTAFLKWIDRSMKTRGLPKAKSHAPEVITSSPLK

Compound | inhibition [%]
Cc1ccc(S(=O)(=O)N[C@@H](C(=O)Nc2ccc(C(=N)N)cc2)C2CCCCC2)cc1 | < 10
Cc1ccc(S(=O)(=O)N[C@@H](C(=O)Nc2ccc(C(=N)N)cc2)c2ccccc2)cc1 | < 10
N=C(N)c1ccc(NC(=O)[C@H](NS(=O)(=O)c2ccc(F)cc2)C2CCCCC2)cc1 | < 10

biological target: T1, Cathepsin G (Homo sapiens) (UniProt P08311); assay: Inhibition of human cathepsin G using Suc-Ala-Ala-Pro-Phe-AMC as substrate at 10 uM after 30 mins by fluorescence spectrophotometric method relative to control; conditions: not given; method in brief: as §1
T1 sequence (whole entry): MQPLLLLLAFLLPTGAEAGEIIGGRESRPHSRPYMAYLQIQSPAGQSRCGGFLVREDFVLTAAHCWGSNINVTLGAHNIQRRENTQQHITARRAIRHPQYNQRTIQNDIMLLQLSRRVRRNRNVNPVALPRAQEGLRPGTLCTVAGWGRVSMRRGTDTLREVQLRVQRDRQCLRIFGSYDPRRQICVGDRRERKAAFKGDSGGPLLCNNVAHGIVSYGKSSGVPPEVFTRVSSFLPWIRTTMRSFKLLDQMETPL

Compound | inhibition [%]
Cc1ccc(S(=O)(=O)N[C@@H](C(=O)Nc2ccc(C(=N)N)cc2)C2CCCCC2)cc1 | < 10
Cc1ccc(S(=O)(=O)N[C@@H](C(=O)Nc2ccc(C(=N)N)cc2)c2ccccc2)cc1 | < 10
N=C(N)c1ccc(NC(=O)[C@H](NS(=O)(=O)c2ccc(F)cc2)C2CCCCC2)cc1 | < 10

biological target: Trypsin (Homo sapiens) (UniProt P07477+P07478+P35030); assay: Inhibition of human trypsin using Z-Gly-Pro-Arg-AMC as substrate at 10 uM after 60 mins by fluorescence spectrophotometric method relative to control; format: protein assay; conditions: not given; method in brief: as §1

Compound | inhibition [%]
Cc1ccc(S(=O)(=O)N[C@@H](C(=O)Nc2ccc(C(=N)N)cc2)C2CCCCC2)cc1 | 96
Cc1ccc(S(=O)(=O)N[C@@H](C(=O)Nc2ccc(C(=N)N)cc2)c2ccccc2)cc1 | 93
N=C(N)c1ccc(NC(=O)[C@H](NS(=O)(=O)c2ccc(F)cc2)C2CCCCC2)cc1 | 97

biological target: T2, Neutrophil elastase (Homo sapiens) (UniProt P08246); assay: Inhibition of elastase (unknown origin) at 10 uM relative to control; conditions: not given; method in brief: as §1
T2 sequence (whole entry): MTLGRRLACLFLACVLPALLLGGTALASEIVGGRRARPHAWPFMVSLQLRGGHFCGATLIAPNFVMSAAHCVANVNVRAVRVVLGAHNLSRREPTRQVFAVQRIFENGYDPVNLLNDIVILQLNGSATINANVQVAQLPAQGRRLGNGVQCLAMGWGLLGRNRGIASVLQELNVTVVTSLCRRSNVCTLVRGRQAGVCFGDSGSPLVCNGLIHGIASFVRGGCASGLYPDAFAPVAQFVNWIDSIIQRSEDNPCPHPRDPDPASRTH

Compound | inhibition [%]
Cc1ccc(S(=O)(=O)N[C@@H](C(=O)Nc2ccc(C(=N)N)cc2)C2CCCCC2)cc1 | < 10
Cc1ccc(S(=O)(=O)N[C@@H](C(=O)Nc2ccc(C(=N)N)cc2)c2ccccc2)cc1 | < 10
N=C(N)c1ccc(NC(=O)[C@H](NS(=O)(=O)c2ccc(F)cc2)C2CCCCC2)cc1 | < 10

biological target: Tryptase (Homo sapiens) (UniProt Q9BZJ3+Q15661+Q9NRR2); assay: Inhibition of recombinant full length human tryptase usingZ-Gly-Pro-Arg-AMC as substrate at 1 uM after 60 mins by fluorescence spectrophotometric method relative to control; format: protein assay; conditions: not given; method in brief: as §1

Compound | inhibition [%]
Cc1ccc(S(=O)(=O)N[C@@H](C(=O)Nc2ccc(C(=N)N)cc2)C2CCCCC2)cc1 | 52
Cc1ccc(S(=O)(=O)N[C@@H](C(=O)Nc2ccc(C(=N)N)cc2)c2ccccc2)cc1 | 27
N=C(N)c1ccc(NC(=O)[C@H](NS(=O)(=O)c2ccc(F)cc2)C2CCCCC2)cc1 | 40

biological target: T2, Neutrophil elastase (Homo sapiens); assay: Inhibition of elastase (unknown origin) at 1 uM relative to control; conditions: not given; method in brief: as §1

Compound | inhibition [%]
Cc1ccc(S(=O)(=O)N[C@@H](C(=O)Nc2ccc(C(=N)N)cc2)C2CCCCC2)cc1 | < 10
Cc1ccc(S(=O)(=O)N[C@@H](C(=O)Nc2ccc(C(=N)N)cc2)c2ccccc2)cc1 | < 10
N=C(N)c1ccc(NC(=O)[C@H](NS(=O)(=O)c2ccc(F)cc2)C2CCCCC2)cc1 | < 10

biological target: T3, Hepatocyte growth factor activator serine protease (Homo sapiens) (UniProt Q04756); assay: Inhibition of C-terminal 10-His tagged recombinant human HGFA (Gln36 to Ser655 residues) expressed in mouse […] cells 1 uM after 15 mins by fluorescence assay relative to control; format: cell-based; conditions: not given
T3 sequence (whole entry): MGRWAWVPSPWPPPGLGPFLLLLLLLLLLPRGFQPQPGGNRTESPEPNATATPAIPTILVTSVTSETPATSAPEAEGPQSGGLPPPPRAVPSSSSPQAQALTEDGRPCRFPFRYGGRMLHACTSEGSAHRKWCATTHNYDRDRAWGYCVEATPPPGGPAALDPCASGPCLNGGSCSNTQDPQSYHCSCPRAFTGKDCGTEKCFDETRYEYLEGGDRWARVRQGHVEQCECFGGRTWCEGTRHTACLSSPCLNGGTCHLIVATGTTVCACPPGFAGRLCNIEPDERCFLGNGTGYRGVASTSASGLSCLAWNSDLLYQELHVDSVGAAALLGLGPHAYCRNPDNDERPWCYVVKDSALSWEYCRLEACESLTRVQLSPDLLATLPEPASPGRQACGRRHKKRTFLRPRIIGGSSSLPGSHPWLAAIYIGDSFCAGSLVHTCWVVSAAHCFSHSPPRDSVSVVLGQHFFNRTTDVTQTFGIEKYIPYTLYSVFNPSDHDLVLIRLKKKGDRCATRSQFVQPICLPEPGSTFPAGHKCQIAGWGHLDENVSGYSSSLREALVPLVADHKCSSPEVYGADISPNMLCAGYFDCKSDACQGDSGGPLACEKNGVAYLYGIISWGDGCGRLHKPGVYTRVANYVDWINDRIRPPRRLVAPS

Compound | inhibition [%]
Cc1ccc(S(=O)(=O)N[C@@H](C(=O)Nc2ccc(C(=N)N)cc2)C2CCCCC2)cc1 | 18
Cc1ccc(S(=O)(=O)N[C@@H](C(=O)Nc2ccc(C(=N)N)cc2)c2ccccc2)cc1 | 16
N=C(N)c1ccc(NC(=O)[C@H](NS(=O)(=O)c2ccc(F)cc2)C2CCCCC2)cc1 | 10

biological target: Coagulation factor X (Homo sapiens) (UniProt P00742); assay: Inhibition of factor 10a (unknown origin) at 1 uM after 15 mins by fluorescence assay relative to control; conditions: not given; method in brief: as §1

Compound | inhibition [%]
Cc1ccc(S(=O)(=O)N[C@@H](C(=O)Nc2ccc(C(=N)N)cc2)C2CCCCC2)cc1 | < 10
Cc1ccc(S(=O)(=O)N[C@@H](C(=O)Nc2ccc(C(=N)N)cc2)c2ccccc2)cc1 | < 10
N=C(N)c1ccc(NC(=O)[C@H](NS(=O)(=O)c2ccc(F)cc2)C2CCCCC2)cc1 | < 10

biological target: Prothrombin (Homo sapiens) (UniProt P00734); assay: Inhibition of human thrombin using Z-Gly-Pro-Arg-AMC as substrate at 10 uM after 60 mins by fluorescence spectrophotometric method relative to control; conditions: not given; method in brief: as §1

Compound | inhibition [%]
Cc1ccc(S(=O)(=O)N[C@@H](C(=O)Nc2ccc(C(=N)N)cc2)C2CCCCC2)cc1 | 12
Cc1ccc(S(=O)(=O)N[C@@H](C(=O)Nc2ccc(C(=N)N)cc2)c2ccccc2)cc1 | 44
N=C(N)c1ccc(NC(=O)[C@H](NS(=O)(=O)c2ccc(F)cc2)C2CCCCC2)cc1 | 10

biological target: Serine protease hepsin (Homo sapiens, UniProt P05981, D161E/R162K); assay: Inhibition of recombinant C-terminal His10-tagged human Hepsin (R45 to […] residues) D161E/ R162K double mutant expressed in mouse NS0 cells using Boc-QRR-AMC as substrate after 15 mins by manual fluorescence assay; conditions: not given

Compound | IC50 [nM]
Cc1ccc(S(=O)(=O)N[C@@H](C(=O)Nc2ccc(C(=N)N)cc2)C2CCCCC2)cc1 | 38 to 70
Cc1ccc(S(=O)(=O)N[C@@H](C(=O)Nc2ccc(C(=N)N)cc2)c2ccccc2)cc1 | 22
N=C(N)c1ccc(NC(=O)[C@H](NS(=O)(=O)c2ccc(F)cc2)C2CCCCC2)cc1 | 190

biological target: Serine protease hepsin (Homo sapiens, UniProt P05981); assay: Inhibition of hepsin-mediated conversion of Pro-HGF into active form in human Hs578T cells assessed as decrease in MET phosphorylation at 1 to 10 uM preincubated for 30 mins followed by recombinant human pro-HGF addition measured after 30 mins by immunoblot method; format: cell-based; conditions: not given
Method in brief: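 Hs578T or HCC1937 breast cells incubated with DMSO or inhibitor, then 50 ng/mL recombinant human Pro-HGF added; MET pathway activation (phospho-MET) assessed by immunoblotting.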

Sequence of Serine protease hepsin (Homo sapiens, UniProt P05981) (P05981 1-162 limits assumed): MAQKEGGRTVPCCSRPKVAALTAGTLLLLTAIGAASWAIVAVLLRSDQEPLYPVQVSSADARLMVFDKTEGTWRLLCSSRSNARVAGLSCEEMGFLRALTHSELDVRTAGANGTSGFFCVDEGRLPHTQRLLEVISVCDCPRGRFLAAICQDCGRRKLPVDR
Sequence of Serine protease hepsin (Homo sapiens, UniProt P05981) (P05981 163-417 limits assumed): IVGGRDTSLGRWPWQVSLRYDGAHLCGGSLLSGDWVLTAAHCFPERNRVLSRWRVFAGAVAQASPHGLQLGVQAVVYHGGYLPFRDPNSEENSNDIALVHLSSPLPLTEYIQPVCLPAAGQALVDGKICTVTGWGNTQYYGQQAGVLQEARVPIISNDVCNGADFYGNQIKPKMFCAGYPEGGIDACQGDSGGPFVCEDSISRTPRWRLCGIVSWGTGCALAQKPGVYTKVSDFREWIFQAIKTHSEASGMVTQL

Compound | inhibition
Cc1ccc(S(=O)(=O)N[C@@H](C(=O)Nc2ccc(C(=N)N)cc2)C2CCCCC2)cc1 | Active
Cc1ccc(S(=O)(=O)N[C@@H](C(=O)Nc2ccc(C(=N)N)cc2)c2ccccc2)cc1 | Active
N=C(N)c1ccc(NC(=O)[C@H](NS(=O)(=O)c2ccc(F)cc2)C2CCCCC2)cc1 | Active

biological target: Dipeptidyl peptidase 4 (Homo sapiens) (UniProt P27487); assay: Inhibition of recombinant full length human dipeptidyl peptidase 4 using GP-AMC as substrate at 10 uM after 10 mins by fluorescence spectrophotometric method relative to control; conditions: not given; method in brief: as §1
Sequence (P27487 whole entry, looked up): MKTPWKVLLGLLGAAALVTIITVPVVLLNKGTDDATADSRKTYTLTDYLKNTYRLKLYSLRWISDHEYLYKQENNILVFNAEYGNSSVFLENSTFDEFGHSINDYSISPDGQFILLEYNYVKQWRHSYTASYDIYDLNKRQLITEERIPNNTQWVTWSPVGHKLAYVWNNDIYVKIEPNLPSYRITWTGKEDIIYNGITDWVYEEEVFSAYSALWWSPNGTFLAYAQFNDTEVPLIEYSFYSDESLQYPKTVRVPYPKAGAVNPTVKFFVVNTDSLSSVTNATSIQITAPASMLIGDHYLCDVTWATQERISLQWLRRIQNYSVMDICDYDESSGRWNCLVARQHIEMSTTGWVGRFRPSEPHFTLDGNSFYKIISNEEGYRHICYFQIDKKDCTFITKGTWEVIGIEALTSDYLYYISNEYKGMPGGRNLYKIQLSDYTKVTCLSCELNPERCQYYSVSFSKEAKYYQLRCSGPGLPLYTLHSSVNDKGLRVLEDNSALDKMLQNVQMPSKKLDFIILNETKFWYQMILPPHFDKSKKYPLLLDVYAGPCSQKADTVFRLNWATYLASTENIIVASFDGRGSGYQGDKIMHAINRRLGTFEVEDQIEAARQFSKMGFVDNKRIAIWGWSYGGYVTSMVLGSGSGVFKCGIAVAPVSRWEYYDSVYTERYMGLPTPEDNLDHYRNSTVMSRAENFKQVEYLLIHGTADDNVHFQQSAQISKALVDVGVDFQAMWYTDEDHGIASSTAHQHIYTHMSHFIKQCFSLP

Compound | inhibition [%]
Cc1ccc(S(=O)(=O)N[C@@H](C(=O)Nc2ccc(C(=N)N)cc2)C2CCCCC2)cc1 | < 10
Cc1ccc(S(=O)(=O)N[C@@H](C(=O)Nc2ccc(C(=N)N)cc2)c2ccccc2)cc1 | < 10
N=C(N)c1ccc(NC(=O)[C@H](NS(=O)(=O)c2ccc(F)cc2)C2CCCCC2)cc1 | < 10

biological target: T4, Chymase (Homo sapiens) (UniProt P23946); assay: Inhibition of human chymase using Suc-Ala-Ala-Pro-Phe-AMC as substrate at 1 uM after 120 mins by fluorescence spectrophotometric method relative to control; conditions: not given; method in brief: as §1
T4 sequence (whole entry): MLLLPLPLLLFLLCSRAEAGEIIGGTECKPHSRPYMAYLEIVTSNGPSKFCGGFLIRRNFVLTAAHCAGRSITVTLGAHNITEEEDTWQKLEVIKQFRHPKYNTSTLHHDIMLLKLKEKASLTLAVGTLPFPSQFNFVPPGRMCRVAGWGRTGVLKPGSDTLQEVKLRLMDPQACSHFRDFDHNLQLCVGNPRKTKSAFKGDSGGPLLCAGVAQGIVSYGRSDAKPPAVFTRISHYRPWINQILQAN

Compound | inhibition [%]
Cc1ccc(S(=O)(=O)N[C@@H](C(=O)Nc2ccc(C(=N)N)cc2)C2CCCCC2)cc1 | < 10
Cc1ccc(S(=O)(=O)N[C@@H](C(=O)Nc2ccc(C(=N)N)cc2)c2ccccc2)cc1 | < 10
N=C(N)c1ccc(NC(=O)[C@H](NS(=O)(=O)c2ccc(F)cc2)C2CCCCC2)cc1 | < 10

test system: not listed separately; assay: Half life in mouse liver microsomes at 3 uM preincubated for 5 mins followed by NADPH addition by LC-MS/MS analysis; format: ADME, microsome; conditions: not given

Compound | half-life at 3 µM [h]
Cc1ccc(S(=O)(=O)N[C@@H](C(=O)Nc2ccc(C(=N)N)cc2)C2CCCCC2)cc1 | 1.23
Cc1ccc(S(=O)(=O)N[C@@H](C(=O)Nc2ccc(C(=N)N)cc2)c2ccccc2)cc1 | 1.8
N=C(N)c1ccc(NC(=O)[C@H](NS(=O)(=O)c2ccc(F)cc2)C2CCCCC2)cc1 | 0.8

biological target: T1, Cathepsin G (Homo sapiens); assay: Inhibition of human cathepsin G using Suc-Ala-Ala-Pro-Phe-AMC as substrate at 1 uM after 30 mins by fluorescence spectrophotometric method relative to control; conditions: not given; method in brief: as §1

Compound | inhibition [%]
Cc1ccc(S(=O)(=O)N[C@@H](C(=O)Nc2ccc(C(=N)N)cc2)C2CCCCC2)cc1 | < 10
Cc1ccc(S(=O)(=O)N[C@@H](C(=O)Nc2ccc(C(=N)N)cc2)c2ccccc2)cc1 | < 10
N=C(N)c1ccc(NC(=O)[C@H](NS(=O)(=O)c2ccc(F)cc2)C2CCCCC2)cc1 | < 10

biological target: T3, Hepatocyte growth factor activator serine protease (Homo sapiens); assay: Inhibition of C-terminal 10-His tagged recombinant human HGFA (Gln36 to Ser655 residues) expressed in mouse […] cells 10 uM after 15 mins by fluorescence assay relative to control; format: cell-based; conditions: not given

Compound | inhibition [%]
Cc1ccc(S(=O)(=O)N[C@@H](C(=O)Nc2ccc(C(=N)N)cc2)C2CCCCC2)cc1 | 22
Cc1ccc(S(=O)(=O)N[C@@H](C(=O)Nc2ccc(C(=N)N)cc2)c2ccccc2)cc1 | 24
N=C(N)c1ccc(NC(=O)[C@H](NS(=O)(=O)c2ccc(F)cc2)C2CCCCC2)cc1 | 24

test system: not listed separately; assay: Kinetic solubility of the compound in PBS at pH 7.4 at 6.75 to 200 uM after 90 mins by UV absorbance based assay; format: physicochemical; conditions: read-out: Kinetic_solubility

Compound | solubility kinetic at 1.5 h [µM]
Cc1ccc(S(=O)(=O)N[C@@H](C(=O)Nc2ccc(C(=N)N)cc2)C2CCCCC2)cc1 | > 200
Cc1ccc(S(=O)(=O)N[C@@H](C(=O)Nc2ccc(C(=N)N)cc2)c2ccccc2)cc1 | > 200
N=C(N)c1ccc(NC(=O)[C@H](NS(=O)(=O)c2ccc(F)cc2)C2CCCCC2)cc1 | 200 (≈ 86.5 µg/mL)

Source: ChEMBL document CHEMBL4118144, “Design, Synthesis, and Testing of Potent, Selective Hepsin Inhibitors via Application of an Automated Closed-Loop Optimization Platform” (J Med Chem, 2018)
